# Laboratory results as given in article PMC5609517 (Chemical Science, 2017).
# Columns and labels:
# [1] = type: physicochemical; settings: solutions in aqueous media at pH < 7, prolonged periods (>1 week)
# MDCK cells = test: Imaging of carbon monoxide in living cells with fluorescent probe COP-1; type: cell-based, Canine; settings: 10 μM, at 8 and 37 °C, against respective iCORM (50 μM)
# Procedure, shortened: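 MDCK cells exposed at 37 °C and at 8 °C to test compound (10 μM) or to its CO-depleted product (iCORM, 50 μM) as comparator. Intracellular CO was detected with the CO-selective fluorescent probe COP-1, read as intracellular fluorescence.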
compound,measurement,setting,value
CC12C(=O)C(C)(C(c3ccccc3)=C1c1ccccc1)C1(Br)C(=O)N(CCNCCN)C(=O)C21.O=C(O)C(F)(F)F.O=C(O)C(F)(F)F (centres unmarked) [oCOm-23],formation of the corresponding iCORM,[1],no sign of the formation
same,CO delivery to cells / increased intracellular CO levels (COP-1),MDCK cells,confirmed
